Source: PubChem (several laboratories)
Sampled rows, rich in hits. Any-hit rate of the full collection: about 1.7%.
DSG3 Ab inh = human desmoglein-3 autoantibody binding inhibition; P32926; DSG3-coupled beads, scFv-anti-DSG3-GFP binding, flow cytometry; active compounds read low; binding (percent of control), % at 10 µM; hit rate 0.48% among 310,000;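 active = binding more than 3 SD below its plate's average and above zero; inconclusive = below that plate limit but binding exactly zero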;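 note: hits lower antibody fragment binding to DSG3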
Target sequence (P32926 whole entry, looked up, the tested form may be a part): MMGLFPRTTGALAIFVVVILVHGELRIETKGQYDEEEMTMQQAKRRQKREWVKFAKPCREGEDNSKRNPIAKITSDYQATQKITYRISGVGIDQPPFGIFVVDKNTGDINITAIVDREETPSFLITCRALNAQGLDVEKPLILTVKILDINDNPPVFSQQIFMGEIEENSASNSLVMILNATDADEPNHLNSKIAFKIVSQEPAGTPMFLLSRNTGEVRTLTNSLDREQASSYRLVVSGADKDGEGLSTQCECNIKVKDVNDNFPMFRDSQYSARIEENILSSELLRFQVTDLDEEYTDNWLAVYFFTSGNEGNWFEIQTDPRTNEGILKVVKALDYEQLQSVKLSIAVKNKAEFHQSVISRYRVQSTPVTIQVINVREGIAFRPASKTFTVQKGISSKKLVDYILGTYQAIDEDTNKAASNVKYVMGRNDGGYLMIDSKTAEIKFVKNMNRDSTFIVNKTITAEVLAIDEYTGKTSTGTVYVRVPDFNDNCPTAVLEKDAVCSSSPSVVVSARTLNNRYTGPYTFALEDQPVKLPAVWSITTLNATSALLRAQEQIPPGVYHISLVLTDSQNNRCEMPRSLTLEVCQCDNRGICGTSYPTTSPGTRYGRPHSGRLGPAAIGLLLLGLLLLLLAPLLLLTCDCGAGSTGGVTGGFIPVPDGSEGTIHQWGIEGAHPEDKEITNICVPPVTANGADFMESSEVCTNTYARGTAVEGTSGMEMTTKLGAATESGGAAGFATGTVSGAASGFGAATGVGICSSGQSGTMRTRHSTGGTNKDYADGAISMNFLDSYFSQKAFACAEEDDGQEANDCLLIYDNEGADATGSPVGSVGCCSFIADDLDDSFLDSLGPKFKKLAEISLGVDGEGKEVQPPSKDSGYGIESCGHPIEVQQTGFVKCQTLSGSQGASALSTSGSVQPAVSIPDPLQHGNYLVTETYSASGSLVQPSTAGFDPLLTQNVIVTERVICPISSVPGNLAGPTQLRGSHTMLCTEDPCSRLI
T cell HTS = T cell immune modulators affecting CD8 T cell-vesicle binding; 2C CD8+ T cell-vesicle binding, flow cytometry; active compounds read low; response (vesicle binding), % at 7 µM; hit rate 0.068% among 330,000;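 active = response, share of CD8 T cells binding vesicles, and their 90th percentile fluorescence all below set limits, cut at about 80% in these data, passing the limit was not always enough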;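 note: values below 100% mean blocked vesicle binding to the CD8+ T cells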
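Also added: QL9-peptide-loaded Drosophila micro-vesicles bearing Ld, ICAM-1 and B7-1; Test system: purified 2C TCR transgenic mouse naive CD8+ T cells; Measured by: cytometric PE anti-B7-1 and Alexa647 anti-CD8 signals after 1% paraformaldehyde fixation; Timing: binding step 1.5 h, 37 °C, antibody labelling 20 min, ice.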
Vif imaging = HIV Vif inhibition | HEK293T cells, Vif self-association by quenched fluorescence, imaging, 24 h | inhibition, % at 7.49 µM | hit rate 0.35% among 340,000; in the data active = inhibition above about 50%, passing the limit was not always enough; inconclusive = no clear call, values can overlap the other calls; inactive = below about 31%
Myeloid diff MLP = promotes myeloid progenitor differentiation | ER-HoxA9 myeloid progenitors, lysozyme-GFP differentiation, flow cytometry | calls only at 10 µM | hit rate 1% among 360,000;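 active = normalized GFP-positive differentiation at or above the plate's own cutoff, the solvent-only control mean plus 3 SD; inconclusive = no clear call, values can overlap the other calls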;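 note: cells exposed to compound for four days before flow analysis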
* = called active by the depositor; i = inactive; u = inconclusive; x = not tested or not shown; + = active, no number.

SMILES | DSG3 Ab inh | T cell HTS | Vif imaging | Myeloid diff MLP
CN(C)C(=O)c1ccc(NC(=O)CN2C(=O)NC3(CCCc4ccccc43)C2=O)cc1 (stereo unspecified) | 105 | 244 | -2 | i
COC(=O)CSc1nnc(C)n1-c1cccc(OC)c1 | x | 250 | -5 | i
CCS(=O)(=O)Nc1cccc(C2=NN(S(C)(=O)=O)C(c3ccccc3)C2)c1 (stereo unspecified) | 176 | 415 | -9 | i
O=C1CCSc2c1ccc1ccccc21 | 93 | x | -1 | +
CCOC(=O)C(Oc1ccc2c(-c3ccc(OC)cc3)cc(=O)oc2c1C)c1ccccc1 (stereo unspecified) | 104 | 506 | 4 | i
Nc1ccc2c(c1)Nc1ccccc1CC2 | 108 | 278 | 7 | +
COc1ccc(OC)c(-c2cc(C(=O)Nc3cc(C)on3)no2)c1 | 98 | 298 | 63* | i
O=C1N(Cc2cccc(Cl)c2)C[C@@H]2C[C@@H](c3c[nH]c4ccccc34)N3CCC[C@@]123 | 204 | 164 | -18 | +
COc1cccc(NC(=O)COC(=O)Cc2ccc(Br)cc2)c1 | 102 | 734 | 5 | i
O=C(COc1ccc(C(=O)O)cc1)Nc1cccc(C(F)(F)F)c1 | 113 | 342 | 5 | i
COc1cc(-c2ccc(N3C(c4ccsc4)=Cc4ccccc4C3CC(C)=O)cc2)cc(OC)c1OC (stereo unspecified) | x | x | x | i
O=C(CCc1nc2ccccc2c(=O)[nH]1)OCc1cccc(C(F)(F)F)c1 | 99 | 185 | -2 | i
COC(=O)c1ccc(NCc2cc(O)ccc2O)cc1O | 94 | x | 85* | i
Cc1sc(NC(=O)c2ccco2)c(C(c2cccnc2)N2CCN(CCO)CC2)c1C (stereo unspecified) | 99 | 370 | -15 | i
COCOCCn1cc(CN2CCS(=O)(=O)N(Cc3ccc(-c4ccc(Cl)nc4)cc3)C(CC(C)C)C2=O)nn1 (stereo unspecified) | x | x | -3 | i
O=C(CCN1C(=O)/C(=C\c2ccccc2)SC1=S)NNC(=O)c1cccnc1 | 72* | 165 | -10 | i
CCOC(=O)c1[nH]c2ccccc2c1NC(=O)c1ccc2c(c1)OCO2 | -8.4* | 636 | 2 | i
O=C1NC[C@@H](CCCCN2C[C@H](Cc3ccc(O)cc3)N(CC3CCCCC3)C(=O)C2=O)N(Cc2ccccc2)C1=O | x | x | x | i
COc1ccc(C2CC(C)(c3ccc(OC)cc3OC)Nc3ccccc3N2)c(OC)c1 (stereo unspecified) | 130 | 66* | 7 | i
CCSc1ccccc1-c1nc(-c2ccncc2)no1 | 70* | 346 | -2 | i
CCOc1cccc(-c2nn(-c3ccccc3)cc2/C=C(/C#N)C(=O)NCCCn2ccnc2)c1 | 97* | 197 | -15 | i
Cc1cc(C)cc(-c2nnc(SCC(=O)NCC3CCCO3)o2)c1 (stereo unspecified) | 105 | x | 12 | i
Nc1c(-c2ccccc2)cnc2cc(-c3ccccc3)nn12 | 80* | x | -10 | i
COc1ccc(N2CCN(C(=S)Nc3cccc(C)c3C)CC2)cc1 | 49* | 440 | 17 | i
Cc1ccc(F)c(S(=O)(=O)NC(=O)C2(C)CCN2C(=O)c2ccccc2)c1 (stereo unspecified) | x | x | -11 | i
SMILES | DSG3 Ab inh | T cell HTS | Vif imaging | Myeloid diff MLP
Cc1ccccc1-n1ncc2c1CC(C)(C)CC2NC(=O)CCN1CCCCC1=O (stereo unspecified) | x | 202 | 5 | i
COc1ccc(/C=N/Nc2nnc(-c3ncc[nH]3)c3ccccc23)cc1 | 96 | 372 | 1 | i
CCOc1ccc(S(=O)(=O)N2CCN(C(=O)c3ccccc3Cc3ccccc3)CC2)cc1 | 80* | 259 | 0 | i
Cc1ccc(-c2nc(Nc3ccccc3)n[nH]2)cc1 | 37* | 332 | 3 | x
NNC(=O)c1oc2nc(-c3ccccc3)cc(-c3ccccc3)c2c1N | 460 | 370 | 71* | +
COc1cc(C(=O)N=c2sccn2C)c([N+](=O)[O-])cc1OC | 119 | 136 | -10 | i
CC(C)N1C(=O)NC2NC(=O)N(C(C)C)C21 (stereo unspecified) | x | x | -2 | i
Cc1c(C(=O)Nc2ccccc2N2CCN(C)CC2)oc2ccc(F)cc12 | 103 | x | 4 | i
O=[N+]([O-])c1ccc(N/N=C/c2cn(-c3ccccc3)nc2-c2ccccc2)cc1 | 101 | 213 | 15 | +
CC1=C(C(=O)N2CCCCCC2)CC(CC(=O)NCC2CCCCC2)C(=O)N1Cc1ccc(F)cc1 (stereo unspecified) | x | x | x | i
CC(C)NC(=O)C1C(c2ccccc2)=Nc2ccccc2N1C(=O)c1ccc(C(F)(F)F)cc1 (stereo unspecified) | x | x | x | i
CC1(C(=O)NCc2ccccc2)CSCC(=O)N1Cc1ccco1 (stereo unspecified) | x | x | x | i
